Results reported in ChEMBL document CHEMBL5385968 (RSC Med Chem, 2024).
Calls of active or inactive are those of the source. The calls are words filed in the database; no cut-off is given here.

Tests used:
[1] = Cytotoxicity against CD-1 mouse bone marrow leucocytes assessed as reduction in cell viability at 25 uM incubated for 90 mins by CellTiter-Glo Luminescent assay; type: toxicity, cell-based; conditions: leucocyte
How it was run: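 CD-1 mouse bone marrow leukocytes at 10^4 cells/well were exposed to compounds up to 25 μM (highest tested; final DMSO 1%) for 90 min at 37 °C, 5% CO2. Viability was read by CellTiter-Glo luminescence. IC50 values are mean ± SD of three independent experiments.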

Leucocyte = assay: Antiradical activity against PMA-stimulated BALB/c mouse bone marrow leucocytes assessed as inhibition of ROS production at 50 uM measured for 60 mins by chemiluminescence based analysis; type: functional, cell-based
How it was run: (§1)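 BALB/c mouse bone marrow leukocytes were suspended at 10^6 cells/ml in HBSS with Ca2+/Mg2+ and 40 μM L-012. Compounds were added in HBSS+ (final DMSO 1%), tested up to a highest concentration of 50 μM. Cells were stimulated with 200 nM PMA, and chemiluminescence was read every 2 min for 60 min at 37 °C. IC50 came from % inhibition of the 60-min integrated signal versus log concentration (5–7 concentrations, nonlinear regression). Values are mean ± SD, n=3.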

[2] = molecular target: T1, Neutrophil elastase (Homo sapiens) (UniProt P08246); assay: Inhibition of human neutrophil elastase using N-methylsuccinyl-Ala-Ala-Pro-Val-7-amino-4-methylcoumarin as substrate at 50 uM measured every 30 secs for 10 mins by fluorescence based analysis
T1 sequence (whole entry): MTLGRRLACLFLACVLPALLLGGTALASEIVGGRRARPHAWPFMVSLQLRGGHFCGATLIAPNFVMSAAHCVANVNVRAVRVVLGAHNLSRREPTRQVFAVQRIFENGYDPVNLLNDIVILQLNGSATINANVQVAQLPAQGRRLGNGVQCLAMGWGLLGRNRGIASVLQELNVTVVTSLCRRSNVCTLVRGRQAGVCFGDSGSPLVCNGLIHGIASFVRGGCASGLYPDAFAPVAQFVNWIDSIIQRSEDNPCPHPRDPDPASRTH

[3] = Antiradical activity against PMA-stimulated BALB/c mouse bone marrow leucocytes assessed as inhibition of ROS production measured for 60 mins by chemiluminescence based analysis; type: functional, cell-based; conditions: Leucocyte, 1 h
How it was run: as §1, with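 “°C.” for “°C. IC50 came from % inhibition of the 60-min integrated signal versus log concentration (5–7 concentrations, nonlinear regression).”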

SMILES | Activity [1] | inhibition [2] | also measured
Cc1cccc(NC(=O)c2ccc(-n3[se]c4ccccc4c3=O)cc2)c1 | Non-Toxic | inactive | inhibition (Leucocyte): inactive
CCOC(=O)n1[se]c2ccccc2c1=O |  | inactive | 
O=C(C1CC1)n1[se]c2ccccc2c1=O |  |  | IC50 [3]: 50 nM
O=C(c1ccsc1)n1[se]c2ccccc2c1=O | Non-Toxic | inactive | 
CCCCCC(=O)n1[se]c2ccccc2c1=O | Non-Toxic |  | inhibition (Leucocyte): inactive
Cc1cccc(C(=O)n2[se]c3ccccc3c2=O)c1 | Non-Toxic |  | 
O=c1c2ccccc2[se]n1-c1ccccc1 |  | inactive | 
CCOC(=O)c1ccc(-n2[se]c3ccccc3c2=O)cc1 | Non-Toxic | inactive | 
CC(C)(C)C(=O)Oc1ccc(S(=O)(=O)n2[se]c3ccccc3c2=O)cc1 | Non-Toxic |  | 
CC(C)(C)C(=O)Oc1ccc(S(=O)(=O)Nc2ccccc2C(=O)NCC(=O)O)cc1 | Non-Toxic |  | 
O=C(NC1CC1)n1[se]c2ccccc2c1=O |  | inactive | 
O=C(NC1CC1)c1ccc(-n2[se]c3ccccc3c2=O)cc1 |  | inactive | 
CCOC(=O)CC(=O)n1[se]c2ccccc2c1=O |  | inactive | 
